Compounds with a hit are over-represented: about 11% of the library has one in this group of screens.
G6PDH CS = inhibits Leuconostoc G6PDH, flagging false hits in G6PDH-based assays; actives 0.12% (n = 200,000); Purified L. mesenteroides G6PDH, diaphorase/resazurin coupled fluorescence, 45 min; AID 1020; inhibition, % at 5 µM
Diaph inh CS = diaphorase inhibition or chemical oxidation counter-screen; actives 0.69% (n = 190,000); inhibition, % at 20 µM; AID 1217; diaphorase resazurin-to-resorufin fluorescence, NADH, 16 min; bacterial (C. kluyveri) enzyme, not human;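 active = primary screen inhibition at 20 µM above a set limit, cut at about 50% in these data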;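 note: plate controls were DMSO with full reaction for no effect and wells lacking NADH for full effect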
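controls = No-NADH positive control and DMSO neutral control | system = Clostridium kluyveri diaphorase enzyme | timing = reaction incubation of 16 min at room temperature | signal = resorufin fluorescence 544/590 nm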
Diaph act CS = diaphorase activation or chemical reduction counter-screen. Diaphorase/resazurin coupled assay, resorufin fluorescence, 16 min; stronger effect = higher value; 1 = vehicle wells, 0 = NADH-free wells. activation factor at 20 µM. actives 0.005% (n = 190,000);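 active = diaphorase activity raised at least twofold by the compound at 20 µM; inactive = activation factor below 2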
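Material: Purified diaphorase enzyme from Clostridium kluyveri | Buffer or medium: 50 mM HEPES pH 7.4 with 4.542 mM MgCl2, 0.005% Tween 20 | Times: 16 min enzyme reaction, ambient temperature | Signal: Red resorufin fluorescence at 544/590 nm excitation/emission | Measure: Increased resorufin signal from activators or reducing compounds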
Lmaj promast = inhibitors of Leishmania major promastigote growth. actives 9% (n = 200,000). Leishmania major promastigotes, resazurin fluorescence viability. inhibition, % at 10 µM;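 note: promastigotes grown with compound for 44 hours at 28 °C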
WT yeast gro inh = growth inhibition of WT yeast, mitochondrial fusion screen. mitochondrial fusion phenotypic screen, WT strain. actives 2.1% (n = 190,000). inhibition, % at 10 µM; in the data active = inhibition above about 58%; tested in S. cerevisiae
An asterisk follows results filed as active; . = not tested or not shown. Cut-off read from the data, not from the text of the source, unless noted: active = inhibition above about 50%; inactive = the rest.

SMILES | G6PDH CS | Diaph inh CS | Diaph act CS | Lmaj promast | WT yeast gro inh
Cc1ccc(C(=O)NCCNc2ccc([N+](=O)[O-])cc2C(F)(F)F)cc1 | 4 | 6 | 0.9 | 81* | -2
Cc1ccc(C(=O)C(c2ccccc2)N2Cc3ccccc3C2=N)cc1 (configuration not stated) | 7 | 9 | 0.9 | 99* | 70*
Cc1[nH]c2ccccc2c1SCC(=O)N1CCCc2ccccc21 | -15 | 25 | 0.8 | 99* | -4
O=C(Nc1ccccc1)c1ccccc1N=Cc1cccc(O)c1 | 22 | 1 | 1 | 11 | -10
CC(=O)Nc1sc(NC(=O)c2ccc(C)cc2)nc1-c1cccs1 | 0 | 10 | 0.9 | 1 | -9
COc1cccc(-c2nc(=S)c3c(n2CCCO)CCCC3)c1 | -7 | 29 | 0.7 | -5 | 14
CC(C(=O)N1CCOCC1)c1ccc([N+](=O)[O-])cc1 (configuration not stated) | -7 | 9 | 0.9 | 55* | -26
Cc1ccc(C(=O)COC(=O)CCC(=O)NC2CCCCC2)cc1C | -5 | 6 | 0.9 | -8 | .
CC(C)(C)CC(=O)NC(=S)NCCc1ccccc1 | -1 | 20 | 0.8 | 90* | 35
CC(=O)c1c(C)nc(-c2ccc(Cl)cc2)nc1NC(=O)C(C)C | -26 | 14 | 0.9 | 0 | 7
CSC(=CC(=O)c1ccccc1)SC | 3 | 0 | 1 | 85* | 0
COc1ccc(S(=O)(=O)Nc2cc(C(=O)NC(C)C)ccc2N2CCOCC2)cc1 | 18 | 13 | 0.9 | 2 | 3
CCc1nc(C)cn1S(=O)(=O)c1ccc(Cl)c(Cl)c1Cl | 7 | 12 | 0.9 | 97* | 4
CC1=NN(c2nc(-c3ccc(C)cc3)cs2)C(=O)C1N=Nc1cccc(O)c1 (configuration not stated) | 5 | 23 | 0.8 | 39 | 6
COc1ccc(Sc2cc(C(F)(F)F)nc(-c3ccccn3)n2)cc1 | 15 | 13 | 0.9 | 13 | 62*
O=c1c(O[C@@H]2O[C@H](CO)[C@@H](O)[C@H](O)[C@H]2O)c(-c2ccc(O)c(O)c2)oc2cc(O)cc(O)c12 | 34 | 77* | 0.2 | . | -20
CCOC(=O)CSC1=C(C#N)C(c2ccccc2)C(C(C)=O)=C(C)N1 (configuration not stated) | 8 | -10 | 1.1 | 5 | -9
CCCC(=O)NC(c1ccco1)c1cc(Cl)c2cccnc2c1O (configuration not stated) | 6 | 37 | 0.6 | -2 | -6
c1ccc2c(N3CCCC3)nc(-c3ccncc3)nc2c1 | -1 | 1 | 1 | 30 | 14
CCSc1ccc2cc(OC)ccc2[n+]1CC | -3 | -8 | 1.1 | 84* | 62*
Cc1nc2ccccc2nc1N1CCOCC1 | 1 | 8 | 0.9 | -1 | -4
CN1CCCC(OC(=O)COc2ccccc2)C1 (configuration not stated) | -4 | 14 | 0.9 | 2 | -4
O=S(=O)(Nc1nccs1)c1ccc(F)cc1 | 12 | . | . | -7 | 0
COc1ccc(-n2c(SCC(=O)NCC3CCCO3)nc3ccccc32)cc1 (configuration not stated) | 6 | 7 | 0.9 | 5 | 10
CCCNCC1COc2ccccc2O1 (configuration not stated) | 1 | -2 | 1 | 39 | -7
SMILES | G6PDH CS | Diaph inh CS | Diaph act CS | Lmaj promast | WT yeast gro inh
COc1ccc(NC(=S)NNC(=O)Cn2nc([N+](=O)[O-])cc2C)cc1 | 2 | 13 | 0.9 | -2 | -10
Cc1ccc(C)c(-n2nnnc2Sc2nnnn2-c2ccccc2)c1 | . | . | . | 98* | -42
COc1ccc(C2=NN(C(=O)CSc3cn(C)c4ccccc34)C(c3ccc(OC)cc3)C2)cc1 (configuration not stated) | -38 | 19 | 0.8 | 35 | -28
CC1(C)C(=O)OC(c2cccn2-c2cccc([N+](=O)[O-])c2)C2(CCCCC2)C1=O (configuration not stated) | 13 | 20 | 0.8 | 4 | 78*
CC(=O)Nc1ccccc1Nc1cc(C#N)c(C#N)cc1[N+](=O)[O-] | 12 | -1 | 1 | 97* | .
Cc1c(CN2CCC(CO)(Cc3cccc(C(F)(F)F)c3)CC2)c2ccccc2n1C | 8 | -17 | 1.2 | 87* | 24
CN1C(=O)N(C)C2(c3ccccc3)N(C)C(=O)NC12c1ccccc1 (configuration not stated) | 2 | 11 | 0.9 | -8 | 17
N#Cc1c(-c2ccco2)cc(-c2ccccn2)nc1N | 10 | 26 | 0.7 | 78* | -12
